# In ChEMBL document CHEMBL3784950, “Higginsianins A and B, Two Diterpenoid α-Pyrones Produced by Colletotrichum higginsianum, with in Vitro Cytostatic Activity” (J Nat Prod, 2016):
# Activity calls are given as the source filed them. The calls are words filed in the database; no cut-off is given here.
# Experiments:
# [1] = (§1) Antiproliferative activity against human Hs683 cells assessed as cell viability after 72 hrs by MTT assay; type: functional, cell-based; details: Hs 683, 72 h
# Procedure, shortened: (§2)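 Cells cultured 72 h with compound; MTT conversion to formazan read by spectrophotometry as a measure of metabolically active cells. IC50 is the concentration that reduces growth by 50% relative to control optical density. Six replicates per condition; one or two independent sextuplicate experiments.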
# A549 = experiment: Antiproliferative activity against human A549 cells assessed as cell viability after 72 hrs by MTT assay; type: functional, cell-based; details: for IC50: A549, 72 h; procedure, shortened: as §2
# MCF7 = experiment: Antiproliferative activity against human MCF7 cells assessed as cell viability after 72 hrs by MTT assay; type: functional, cell-based; details: for IC50: MCF7, 72 h; procedure, shortened: as §2
# SK-MEL-28 = experiment: Antiproliferative activity against human SK-MEL-28 cells assessed as cell viability after 72 hrs by MTT assay; type: functional, cell-based; details: for IC50: SK-MEL-28, 72 h; procedure, shortened: as §2
# [2] = (§3) Antiproliferative activity against mouse B16F10 cells assessed as cell viability after 72 hrs by MTT assay; type: functional, cell-based; details: B16-F10, 72 h; procedure, shortened: as §2
# Hs 683 [3] = experiment: as §1; type: functional, cell-based; procedure, shortened: as §2
# U-373MG ATCC = experiment: (§4) Antiproliferative activity against human U373 cells assessed as cell viability after 72 hrs by MTT assay; type: functional, cell-based; procedure, shortened: as §2
# B16-F10 = experiment: as §3; type: functional, cell-based; procedure, shortened: as §2
# [4] = as §4; type: functional, cell-based, U-373MG ATCC; details: U373 MG; procedure, shortened: as §2
# Hs 683 [5] = experiment: Cytostatic activity against human Hs683 cells assessed as morphological changes at 1 uM after 48 hrs by phase contrast microscopic analysis; type: functional, cell-based
# Procedure, shortened: (§5)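 Phase-contrast microscopy of Hs683 glioma cells treated at 1 versus 50 μM, judging cytostatic versus cytotoxic morphology.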
# Hs 683 [6] = experiment: Cytotoxicity against human Hs683 cells assessed as morphological changes at 50 uM after 48 hrs by phase contrast microscopic analysis; type: functional, cell-based; procedure, shortened: as §5
# [7] = Antiproliferative activity against human Hs683 cells assessed as growth inhibition at 1 uM after 72 hrs by quantitative video microscopic analysis relative to control; type: functional; details: Hs 683, 72 h, read-out: GI
# Procedure, shortened: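 Hs683 cells filmed by computer-assisted phase-contrast microscopy at 1 μM and 40 μM versus control. Global growth is the cell count on the last image divided by that on the first, taken at 24, 48 and 72 h. The GGR index is treated global growth divided by control global growth. Run once in duplicate; mean ± SEM.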
# [8] = Stability in human Hs683 cells assessed as photosensitivity at 1 to 40 uM by quantitative video microscopic analysis; type: ADME, cell-based; details: hs 683, 40 µM
# [9] = Stability in human Hs683 cells assessed as photoactivity at 1 to 40 uM by quantitative video microscopic analysis; type: ADME, cell-based; details: hs 683, 40 µM
Compound,IC50 (A549) [µM],IC50 (MCF7) [µM],IC50 (SK-MEL-28) [µM],Stability [8],Stability [9],IC50 [1] [µM],IC50 [2] [µM],Activity (Hs 683 [3]),Activity (U-373MG ATCC),Activity (A549),Activity (MCF7),Activity (SK-MEL-28),Activity (B16-F10),IC50 [4] [µM],Activity (Hs 683 [5]),Activity (Hs 683 [6]),inhibition of growth at 1 µM [7] [%]
C=C1CC[C@H]2[C@]3(C)C[C@@H](C=C(C)C)O[C@H]3CC[C@]2(C)[C@@H]1Cc1c(O)c(C)c(C)oc1=O,,,,,,,,inactive,inactive,inactive,inactive,inactive,inactive,,,,
C=C1CC[C@@H]2[C@](C)(CC[C@H]3O[C@H](C=C(C)C)C[C@@]23C)[C@@H]1Cc1c(OC(C)=O)c(C)c(C)oc1=O,47,41,84,,,1,2,,,,,,,,,,
C=C1CC[C@@H]2[C@](C)(CC[C@H](O)[C@@]2(C)CCC=C(C)C)[C@@H]1Cc1c(O)c(C)c(C)oc1=O,,,,,,,,inactive,inactive,inactive,inactive,inactive,inactive,,,,

# Second part, led by results:
IC50 (A549) [µM],IC50 (MCF7) [µM],IC50 (SK-MEL-28) [µM],Stability [8],Stability [9],Compound,IC50 [1] [µM],IC50 [2] [µM],Activity (Hs 683 [3]),Activity (U-373MG ATCC),Activity (A549),Activity (MCF7),Activity (SK-MEL-28),Activity (B16-F10),IC50 [4] [µM],Activity (Hs 683 [5]),Activity (Hs 683 [6]),inhibition of growth at 1 µM [7] [%]
35,24,51,,,C=C1CC[C@@H]2[C@](C)(CC[C@H]3CO[C@H](C=C(C)C)C[C@]32C)[C@@H]1Cc1c(O)c(C)c(C)oc1=O,49,25,,,,,,,,,,
16,38,48,,,C=C1CC[C@@H]2[C@](C)(CC[C@H]3O[C@H](C=C(C)C)C[C@@]23C)[C@@H]1Cc1c(OC)c(C)c(C)oc1=O,0.4,1,,,,,,,,,,
33,19,73,Stable,Stable,C=C1CC[C@@H]2[C@](C)(CC[C@H]3O[C@H](C=C(C)C)C[C@@]23C)[C@@H]1Cc1c(O)c(C)c(C)oc1=O,1,1,,,,,,,63,Active,Active,50
29,2,88,,,C=C1CC[C@H]2[C@](C)(CCC=C(C)C)[C@H](O)CC[C@]2(C)[C@@H]1Cc1c(O)c(C)c(C)oc1=O,2,3,,,,,,,84,,,
